{"source": "ChEMBL document CHEMBL1649410", "about": "“Discovery of 7-N-piperazinylthiazolo[5,4-d]pyrimidine analogues as a novel class of immunosuppressive agents with in vivo biological activity” (J Med Chem, 2011)"}
{"tested_on": "Mus musculus", "test": "Suppression of cardiac allograft rejection of C57BL/6 mouse to BALB/c mouse assessed as surviving days at 40 mg/kg, po treatment started from day of transplantation for 30 days by immunosuppressive assay", "assay_type": "functional", "conditions": "not given", "method_in_brief": "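Female mice aged 8-10 weeks and weighing 20-25 g. Donors were inbred C57BL/6 (H-2b) and recipients Balb/c (H-2d). Animals were randomly allocated and dosed by daily gavage in 30% 2-hydroxypropyl-β-cyclodextrin. […] Each graft was scored as surviving days, compared with vehicle by Student t test.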", "units": {"Survival": "days"}}
{"smiles": "Nc1nc(N2CCN(C(=O)COc3ccc(Cl)cc3)CC2)c2nc(-c3cccnc3)sc2n1", "Survival": ">17"}
{"smiles": "C/C=C/C[C@@H](C)[C@@H](O)[C@H]1C(=O)N[C@@H](CC)C(=O)N(C)CC(=O)N(C)[C@@H](CC(C)C)C(=O)N[C@@H](C(C)C)C(=O)N(C)[C@@H](CC(C)C)C(=O)N[C@@H](C)C(=O)N[C@H](C)C(=O)N(C)[C@@H](CC(C)C)C(=O)N(C)[C@@H](CC(C)C)C(=O)N(C)[C@@H](C(C)C)C(=O)N1C", "note": "[CYCLOSPORINE]", "Survival": ">30"}
{"tested_on": "Lymphocyte", "test": "Immunosuppressive activity in peripheral blood lymphocytes isolated from two individuals assessed as proliferation using [methyl-3H]thymidine by mixed lymphocyte reaction assay", "assay_type": "functional, cell-based", "conditions": "Homo sapiens", "method_in_brief": "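Human PBMCs from heparinized blood of healthy donors, isolated over Lymphoprep, 1.6 × 10⁶ cells/mL in RPMI-1640 with 10% heat-inactivated FCS. Stimulators: RPMI1788 cells given 30 μg/mL mitomycin C, 20 min, 37 °C, washed, 0.6 × 10⁶ cells/mL. Cells mixed with diluted compound, 5 days at 37 °C in 5% CO₂. 1 μCi (methyl-³H)thymidine added for last 18 h; harvested, cpm counted. IC₅₀ from two independent experiments (mean).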", "units": {"IC50": "nM"}}
{"smiles": "Nc1nc(N2CCN(C(=O)COc3ccc(Cl)cc3)CC2)c2sc(-c3ccc(F)cc3)nc2n1", "IC50": "> 10000"}
{"smiles": "Nc1nc(N2CCNCC2)c2nc(-c3ccc(F)cc3)sc2n1", "IC50": 4300}
{"smiles": "Nc1nc(N2CCN(C(=O)COc3ccc(Cl)cc3)CC2)c2nc(-c3ccc(F)cc3)sc2n1", "IC50": 490}
{"smiles": "CC(C)(Oc1ccc(Cl)cc1)C(=O)N1CCN(c2nc(N)nc3sc(-c4ccc(F)cc4)nc23)CC1", "IC50": "> 10000"}
{"smiles": "Cc1ccc(NC(=O)N2CCN(c3nc(N)nc4sc(-c5ccc(F)cc5)nc34)CC2)cc1", "IC50": 700}
{"smiles": "Cc1cccc(NC(=O)N2CCN(c3nc(N)nc4sc(-c5ccc(F)cc5)nc34)CC2)c1", "IC50": 300}
{"smiles": "Nc1nc(N2CCN(S(=O)(=O)c3ccccc3)CC2)c2nc(-c3ccc(F)cc3)sc2n1", "IC50": "> 10000"}
{"smiles": "Nc1nc(N2CCN(C(=O)OCc3ccccc3)CC2)c2nc(-c3ccc(F)cc3)sc2n1", "IC50": 4900}
{"smiles": "CCCCCN1CCN(c2nc(N)nc3sc(-c4ccc(F)cc4)nc23)CC1", "IC50": "> 10000"}
{"smiles": "Nc1nc(N2CCN(Cc3ccccc3)CC2)c2nc(-c3ccc(F)cc3)sc2n1", "IC50": "> 10000"}
{"smiles": "Cc1cccc(N2CCN(c3nc(N)nc4sc(-c5ccc(F)cc5)nc34)CC2)c1", "IC50": "> 10000"}
{"smiles": "Nc1nc(N2CCN(C(=O)COc3ccc(Cl)cc3)CC2)c2nc(-c3ccc(F)cc3)oc2n1", "IC50": 3000}
{"smiles": "Nc1nc(N2CCN(C(=O)COc3ccc(Cl)cc3)CC2)c2nc(-c3ccc(F)cc3)[nH]c2n1", "IC50": 800}
{"smiles": "Nc1nc(N2CCN(C(=O)COc3ccc(Cl)cc3)CC2)c2cc(-c3ccc(F)cc3)sc2n1", "IC50": 700}
{"smiles": "Nc1nc(N2CCN(C(=O)COc3ccc(Cl)cc3)CC2)c2nc(Cc3ccc(F)cc3)sc2n1", "IC50": 700}
{"smiles": "CC(c1ccc(F)cc1)c1nc2c(N3CCN(C(=O)COc4ccc(Cl)cc4)CC3)nc(N)nc2s1", "note": "(centres undefined)", "IC50": 4380}
{"smiles": "Nc1nc(N2CCN(C(=O)COc3ccc(Cl)cc3)CC2)c2nc(CCc3ccc(F)cc3)sc2n1", "IC50": 4400}
{"smiles": "Nc1nc(N2CCN(C(=O)COc3ccc(Cl)cc3)CC2)c2nc(CCOc3ccc(F)cc3)sc2n1", "IC50": 3540}
{"smiles": "Nc1nc(N2CCN(C(=O)COc3ccc(Cl)cc3)CC2)c2nc(CCCCc3ccc(F)cc3)sc2n1", "IC50": 920}
{"smiles": "CCCCCc1nc2c(N3CCN(C(=O)COc4ccc(Cl)cc4)CC3)nc(N)nc2s1", "IC50": 690}
{"smiles": "Cc1ccc(-c2nc3c(N4CCN(C(=O)COc5ccc(Cl)cc5)CC4)nc(N)nc3s2)cc1", "IC50": 350}
{"smiles": "Nc1nc(N2CCN(C(=O)COc3ccc(Cl)cc3)CC2)c2nc(-c3ccc(Cl)cc3)sc2n1", "IC50": 270}
{"smiles": "Nc1nc(N2CCN(C(=O)COc3ccc(Cl)cc3)CC2)c2nc(-c3ccncc3)sc2n1", "IC50": 40}
{"smiles": "Nc1nc(N2CCN(C(=O)COc3ccc(Cl)cc3)CC2)c2nc(-c3cccnc3)sc2n1", "IC50": 50}
{"smiles": "Nc1nc(N2CCN(C(=O)COc3ccc(Cl)cc3)CC2)c2nc(-c3ccccn3)sc2n1", "IC50": 230}
{"smiles": "Nc1nc(N2CCN(C(=O)COc3ccccc3)CC2)c2nc(-c3ccc(F)cc3)sc2n1", "IC50": 90}
{"smiles": "Nc1nc(N2CCN(C(=O)COc3ccc(F)cc3)CC2)c2nc(-c3ccc(F)cc3)sc2n1", "IC50": 70}
{"smiles": "Nc1nc(N2CCN(C(=O)COc3ccc(Br)cc3)CC2)c2nc(-c3ccc(F)cc3)sc2n1", "IC50": 380}
{"smiles": "COc1ccc(OCC(=O)N2CCN(c3nc(N)nc4sc(-c5ccc(F)cc5)nc34)CC2)cc1", "IC50": 40}
{"smiles": "Nc1nc(N2CCN(C(=O)COc3ccc(F)cc3)CC2)c2nc(-c3cccnc3)sc2n1", "IC50": 12}
{"smiles": "COc1ccc(OCC(=O)N2CCN(c3nc(N)nc4sc(-c5cccnc5)nc34)CC2)cc1", "IC50": 12}
{"tested_on": "Mus musculus", "test": "Toxicity in BALB/c mouse during cardiac allograft from C57BL/6 mouse at 40 mg/kg, po treatment started from day of transplantation for 30 days", "assay_type": "organism-based", "set-up": "dose 40 mg/kg, route oral", "conditions": "in vivo, 720 h", "method_in_brief": "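Female mice aged 8-10 weeks, 20-25 g: C57BL/6 (H-2^b) donors, Balb/c (H-2^d) recipients. Recipients randomized to groups. Dosing 40 (mg/kg)/day by daily gavage. Vehicle 30% 2-hydroxypropyl-β-cyclodextrin given alone to controls (n = 6). […] Graft survival recorded in days. Student t test against vehicle group.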"}
{"smiles": "Nc1nc(N2CCN(C(=O)COc3ccc(Cl)cc3)CC2)c2nc(-c3cccnc3)sc2n1", "Activity": "Non-toxic"}
